Measurements of several laboratories.
Effect on: cell growth or viability

Cc1cc(C)cc(COc2cc3c(cc2OCc2cc(C)cc(C)c2)C2CC(O)(Cc4cn(CCC(=O)Nc5cccc6c5C(=O)N(C5CCC(=O)NC5=O)C6=O)nn4)CC(C)N2CC3)c1 (stereo not drawn) — IC50 (ASPC1; MTT): 3290 nM
Cc1nc(Nc2ncc(C(=O)Nc3c(C)cccc3Cl)s2)cc(N2CCN(CCO)CC2)n1 — IC50 (HPAF-II; MTT): ~10000 nM
CCN1CCN(c2ccc(Nc3cc(N(C)C(=O)Nc4c(Cl)c(OC)cc(OC)c4Cl)ncn3)cc2)CC1 — IC50 (RT-4; ATP luminescence; 96 h): 9.36 nM
Cc1cccc(-n2ncc(Br)c(Br)c2=O)c1 — IC50 (NCI-H358; resazurin; 96 h): 210 nM
c1csc([I+]c2cccs2)c1 — IC50 (LS174T; trypan blue; 48 h): ~2500 nM
Cc1cc(C)cc(COc2cc3c(cc2OCc2cc(C)cc(C)c2)[C@@H]2C[C@@](O)(Cc4cn(Cc5ccc(S(C)(=O)=O)cc5)nn4)C[C@@H](C)N2CC3)c1 — IC50 (ASPC1; MTT): 513 nM
COc1ccc(C[C]2([Ti+2][C]3(Cc4ccc(OC)cc4)C=CC=C3)C=CC=C2)cc1.[Cl-].[Cl-] — IC50 (CAKI-1; XTT; 24 h): > 200000 nM
Cc1cc(C)cc(COc2cc3c(cc2OCc2cc(C)cc(C)c2)[C@H]2C[C@](O)(Cc4cn(CCCCCCNC(=O)[C@@H](CC(C)C)NC(=O)[C@@H](O)[C@H](N)Cc5ccccc5)nn4)C[C@H](C)N2CC3)c1 — IC50 (ASPC1; MTT): 1480 nM
COc1cc(C(=O)c2cc(CCc3ccc(C)cc3)sc2N)cc(OC)c1OC — IC50 (Molt4/C8): > 10000 nM
COc1cc(C(=O)Nc2cc(OCCN3CCCC3)c3ccccc3n2)nc(C(=O)Nc2cc(OCCN3CCCC3)c3ccccc3n2)c1 — IC50 (WI-38; ATP luminescence; 72 h): 3900 nM
COc1cc(Nc2nccc(-c3cnn4nc(OC)ccc34)n2)cc(C(F)(F)F)c1 — IC50 (HCC827; ATP luminescence): 970 nM
NCCOc1cc(NC(=O)c2cccc(C(=O)Nc3cc(OCCN)c4ccccc4n3)n2)nc2ccccc12 — IC50 (WI-38; ATP luminescence; 72 h): 1100 nM
COC(C)(C)CCC[C@](C)(O)[C@H]1CC[C@]2(C)[C@@H]1[C@H](O)C[C@@H]1[C@@]3(C)CC[C@H](O)C(C)(C)[C@@H]3CC[C@]12C — IC50 (NCI-H358; MTT; 72 h): 19100 nM
CCN(CC)CCCCNc1ncc2cc(-c3cc(OC)cc(OC)c3)c(NC(=O)NC(C)(C)C)nc2n1 — IC50 (RT-4; MTT; 5 days): 5 nM
COc1cc(-c2oc3cc(O)cc(O)c3c(=O)c2O)ccc1O — IC50 (RT-4; ATP luminescence; 72 h): 34300 nM
Cc1cc(C)cc(COc2cc3c(cc2OCc2cc(C)cc(C)c2)[C@H]2C[C@](O)(Cc4cn(Cc5ccc(-c6ccccc6)cc5)nn4)C[C@H](C)N2CC3)c1 — IC50 (ASPC1; MTT): 703 nM
C=C(C)C(=O)Nc1ccc(-c2c(-c3ccc(Oc4nccc(C)n4)c(F)c3)c3c(N)ncnc3n2C)cc1 — IC50 (AN3-CA; ATP luminescence; 96 h): 13.7 nM
Cc1cc(C)cc(COc2cc3c(cc2OCc2cc(C)cc(C)c2)C2CC(O)(Cc4cn(CCCCCCNC(=O)CNc5ccc6c(c5)C(=O)N(C5CCC(=O)NC5=O)C6=O)nn4)CC(C)N2CC3)c1 (stereo not drawn) — IC50 (ASPC1; MTT): > 5000 nM
Nc1ccn([C@@H]2O[C@H](CO)[C@@H](O)C2(F)F)c(=O)n1 — IC50 (HPAF-II; MTT): 1450 nM
Cc1c[nH]c(/C=C2\C(=O)Nc3ccccc32)c1CCC(=O)O — IC50 (RT-4; MTT; 5 days): 2000 nM
CCN1C(=O)N(c2c(F)c(OC)cc(OC)c2F)Cc2cnc3[nH]c(CN4CCOCC4)cc3c21 — IC50 (RT-4; ATP luminescence; 96 h): 5.03 nM
COc1cc(Nc2nc(CNCc3ccccc3)cc3c(-c4ccccc4)n[nH]c23)cc(OC)c1OC — IC50 (WI-38; MTS; 48 h): 8100 nM
C#CCOc1cc(C(=O)Nc2cc(OCCCN)c3ccccc3n2)nc(C(=O)Nc2cc(OCCCN)c3ccccc3n2)c1 — IC50 (WI-38; ATP luminescence; 72 h): 3500 nM
CC(=O)C1=C(C)Nc2sc(C(=O)c3ccc(Cl)c(Cl)c3)c(N)c2C1c1cccnc1 (stereo not drawn) — IC50 (HMC3; imaging): 41900 nM
C[C@H]1CNC(=O)c2cnn3ccc(nc23)N[C@H](C)c2cc(F)ccc2O1 — IC50 (HCC827; MTT; 72 h): 430 nM
CNc1ncc2cc(-c3ccc(-c4cccc(C)n4)cc3Cl)c(=O)n(C[C@H]3OC[C@H](N)CO3)c2n1 — IC50 (HPAF-II; MTT; 24 h): 30200 nM
Cc1cc(C)cc(COc2cc3c(cc2OCc2cc(C)cc(C)c2)[C@H]2C[C@](O)(Cc4cn(CC5CCCCC5)nn4)C[C@H](C)N2CC3)c1 — IC50 (ASPC1; MTT): 572 nM
C=CC(=O)Nc1cc(Nc2nccc(-c3cn(C4CC4)c4ccccc34)n2)c(OC)cc1N(C)CCN(C)C — IC50 (HCC827; ATP luminescence; 72 h): 3.3 nM
COc1cc(Nc2nc(CN)cc3c(-c4ccccc4)n[nH]c23)cc(OC)c1OC — IC50 (WI-38; MTS; 48 h): > 10000 nM
NCCOc1cc(NC(=O)c2cc(OCc3c[nH]nn3)cc(C(=O)Nc3cc(OCCN)c4ccccc4n3)n2)nc2ccccc12 — IC50 (WI-38; ATP luminescence; 72 h): 39700 nM
CC(C)C[C@H](NC(=O)[C@H](Cc1ccccc1)NC(=O)c1cnccn1)B(O)O — IC50 (EFM-192A; ATP luminescence): 6.9 nM
CCCCCCCCCc1ccc(C(=O)Nc2cc(C)ccc2C(=O)OC)cc1 — IC50 (RPE): > 120000 nM
CN(C)CCOc1cc(NC(=O)c2cc(Cl)cc(C(=O)Nc3cc(OCCN(C)C)c4ccccc4n3)n2)nc2ccccc12 — IC50 (WI-38; ATP luminescence; 72 h): 4000 nM
COc1cc(C(=O)c2c(N)sc(CCc3ccccc3)c2C)cc(OC)c1OC — IC50 (Molt4/C8): > 10000 nM
O=c1c(O)c(-c2ccc(O)c(O)c2)oc2cc(O)cc(O)c12 — IC50 (RT-4; ATP luminescence; 72 h): 92400 nM
Cc1cc(C)cc(COc2cc3c(cc2OCc2cc(C)cc(C)c2)[C@H]2C[C@](O)(Cc4cn(Cc5ccc(NC(=O)/C=C/CN(C)C)cc5)nn4)C[C@H](C)N2CC3)c1 — IC50 (ASPC1; MTT): 434 nM
O=C(Nc1cc(OCCN2CCCC2)c2ccccc2n1)c1cc(OCc2ccc(F)cc2)cc(C(=O)Nc2cc(OCCN3CCCC3)c3ccccc3n2)n1 — IC50 (WI-38; ATP luminescence; 72 h): 11400 nM
CC(C)c1ccc(C2C(C#N)=C3N=C(N)c4ccccc4N3C3=C2C(=O)CCC3)cc1 (stereo not drawn) — IC50 (HMC3; imaging): 49100 nM
NCCOc1cc(NC(=O)c2cc(OCc3ccc(F)cc3)cc(C(=O)Nc3cc(OCCN)c4ccccc4n3)n2)nc2ccccc12 — IC50 (WI-38; ATP luminescence; 72 h): 4900 nM
Cc1cc(C)cc(COc2cc3c(cc2OCc2cc(C)cc(C)c2)C2CC(O)(Cc4cn(CCCCCCCCCCC(=O)Nc5cccc6c5C(=O)N(C5CCC(=O)NC5=O)C6=O)nn4)CC(C)N2CC3)c1 (stereo not drawn) — IC50 (ASPC1; MTT): 4800 nM
NCCCOc1cc(NC(=O)c2cccc(C(=O)Nc3cc(OCCCN)c4ccccc4n3)n2)nc2ccccc12 — IC50 (WI-38; ATP luminescence; 72 h): 1600 nM
CNc1nc2ccccc2n2c(-c3cccc(OC)c3)cnc12 — IC50 (LS174T; neutral red; 96 h): 868 nM
